From ChEMBL document CHEMBL2311462, “Design, synthesis, and functional evaluation of leukocyte function associated antigen-1 antagonists in early and late stages of cancer development” (J Med Chem, 2013) come the findings set out here.

Active and inactive are the calls of the source. No cut-off for these calls is given here.

In general, Kd refers to the free concentration of one partner at which half of the binding sites on the other are occupied at equilibrium, for simple one-to-one binding.

For one assay, the target named is T1, Integrin alpha-L (Homo sapiens, UniProt P20701).
T1 sequence (P20701 whole entry): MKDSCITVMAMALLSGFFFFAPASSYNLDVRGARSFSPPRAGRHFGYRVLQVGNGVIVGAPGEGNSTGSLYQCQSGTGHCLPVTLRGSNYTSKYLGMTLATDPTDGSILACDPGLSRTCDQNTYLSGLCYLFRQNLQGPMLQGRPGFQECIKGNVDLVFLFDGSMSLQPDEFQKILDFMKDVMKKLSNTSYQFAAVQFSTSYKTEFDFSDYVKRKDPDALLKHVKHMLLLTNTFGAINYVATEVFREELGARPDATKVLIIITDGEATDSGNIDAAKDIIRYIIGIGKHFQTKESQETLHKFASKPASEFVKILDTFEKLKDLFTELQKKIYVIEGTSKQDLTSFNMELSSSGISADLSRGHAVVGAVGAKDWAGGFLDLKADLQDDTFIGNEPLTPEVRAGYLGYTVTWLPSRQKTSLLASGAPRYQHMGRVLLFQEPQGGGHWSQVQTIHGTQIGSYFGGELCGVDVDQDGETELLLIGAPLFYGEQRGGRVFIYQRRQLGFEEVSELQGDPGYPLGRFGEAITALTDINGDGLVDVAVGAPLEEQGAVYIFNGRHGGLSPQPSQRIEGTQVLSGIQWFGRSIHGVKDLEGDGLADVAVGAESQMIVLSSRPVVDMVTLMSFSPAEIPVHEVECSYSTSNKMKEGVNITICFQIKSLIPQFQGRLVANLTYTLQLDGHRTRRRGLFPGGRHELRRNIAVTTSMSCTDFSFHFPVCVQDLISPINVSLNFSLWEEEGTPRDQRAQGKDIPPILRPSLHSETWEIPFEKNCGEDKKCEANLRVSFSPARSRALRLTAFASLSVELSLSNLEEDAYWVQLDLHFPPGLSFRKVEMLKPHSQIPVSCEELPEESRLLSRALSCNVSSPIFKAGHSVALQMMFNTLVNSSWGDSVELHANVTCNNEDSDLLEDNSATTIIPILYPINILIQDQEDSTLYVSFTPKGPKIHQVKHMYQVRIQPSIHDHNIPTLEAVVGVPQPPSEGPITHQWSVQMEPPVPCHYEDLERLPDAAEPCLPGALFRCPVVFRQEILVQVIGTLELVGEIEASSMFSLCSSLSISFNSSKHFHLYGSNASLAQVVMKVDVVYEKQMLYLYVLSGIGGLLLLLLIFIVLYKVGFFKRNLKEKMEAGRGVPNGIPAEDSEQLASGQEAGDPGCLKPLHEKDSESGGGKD
The assay is described as follows: Binding affinity to I-domain of human integrin alphaL (amino acid residues 128 to 307) plus initial methionine expressed in Escherichia coli by NMR spectroscopy.

A further assay is filed under the species Homo sapiens. The assay is described as follows: Binding affinity to protein G B1-domain (unknown origin).
Assay [1] deals with Integrin alpha-2 (Homo sapiens) (UniProt P17301). The assay is described as follows: Binding affinity to integrin alpha2 I-domain (unknown origin).
Integrin alpha-2 (Homo sapiens), sequence (P17301 whole entry): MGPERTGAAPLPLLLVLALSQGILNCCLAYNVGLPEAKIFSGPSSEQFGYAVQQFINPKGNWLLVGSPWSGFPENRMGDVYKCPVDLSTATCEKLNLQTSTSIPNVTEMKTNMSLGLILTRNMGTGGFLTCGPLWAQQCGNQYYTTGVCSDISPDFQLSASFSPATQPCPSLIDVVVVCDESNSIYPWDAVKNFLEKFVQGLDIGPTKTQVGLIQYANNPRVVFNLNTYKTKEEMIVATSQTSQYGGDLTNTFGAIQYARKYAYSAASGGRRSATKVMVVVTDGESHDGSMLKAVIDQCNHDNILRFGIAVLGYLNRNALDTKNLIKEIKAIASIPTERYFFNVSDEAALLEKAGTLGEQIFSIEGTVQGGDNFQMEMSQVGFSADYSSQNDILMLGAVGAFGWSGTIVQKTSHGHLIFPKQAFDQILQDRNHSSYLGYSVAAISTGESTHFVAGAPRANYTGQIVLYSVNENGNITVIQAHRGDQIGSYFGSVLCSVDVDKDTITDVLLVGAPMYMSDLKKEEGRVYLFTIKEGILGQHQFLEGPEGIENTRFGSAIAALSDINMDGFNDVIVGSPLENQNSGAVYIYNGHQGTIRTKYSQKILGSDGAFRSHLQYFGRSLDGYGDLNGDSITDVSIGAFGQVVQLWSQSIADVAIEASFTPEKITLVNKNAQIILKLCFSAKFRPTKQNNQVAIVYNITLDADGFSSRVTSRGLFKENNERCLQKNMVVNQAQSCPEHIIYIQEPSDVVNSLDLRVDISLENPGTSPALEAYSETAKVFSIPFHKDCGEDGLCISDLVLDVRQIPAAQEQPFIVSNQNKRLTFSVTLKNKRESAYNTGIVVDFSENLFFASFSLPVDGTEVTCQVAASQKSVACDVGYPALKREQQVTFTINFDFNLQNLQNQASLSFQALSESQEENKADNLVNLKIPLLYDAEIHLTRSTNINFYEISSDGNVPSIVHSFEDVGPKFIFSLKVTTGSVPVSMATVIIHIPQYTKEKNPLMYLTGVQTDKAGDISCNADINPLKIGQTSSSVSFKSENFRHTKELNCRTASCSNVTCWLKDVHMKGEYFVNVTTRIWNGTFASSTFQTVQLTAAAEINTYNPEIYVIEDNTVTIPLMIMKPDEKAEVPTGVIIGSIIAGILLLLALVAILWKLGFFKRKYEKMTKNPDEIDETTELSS
The target of assay [2] is T2, Integrin alpha-L (Mus musculus) (UniProt P24063).
T2 sequence (whole entry): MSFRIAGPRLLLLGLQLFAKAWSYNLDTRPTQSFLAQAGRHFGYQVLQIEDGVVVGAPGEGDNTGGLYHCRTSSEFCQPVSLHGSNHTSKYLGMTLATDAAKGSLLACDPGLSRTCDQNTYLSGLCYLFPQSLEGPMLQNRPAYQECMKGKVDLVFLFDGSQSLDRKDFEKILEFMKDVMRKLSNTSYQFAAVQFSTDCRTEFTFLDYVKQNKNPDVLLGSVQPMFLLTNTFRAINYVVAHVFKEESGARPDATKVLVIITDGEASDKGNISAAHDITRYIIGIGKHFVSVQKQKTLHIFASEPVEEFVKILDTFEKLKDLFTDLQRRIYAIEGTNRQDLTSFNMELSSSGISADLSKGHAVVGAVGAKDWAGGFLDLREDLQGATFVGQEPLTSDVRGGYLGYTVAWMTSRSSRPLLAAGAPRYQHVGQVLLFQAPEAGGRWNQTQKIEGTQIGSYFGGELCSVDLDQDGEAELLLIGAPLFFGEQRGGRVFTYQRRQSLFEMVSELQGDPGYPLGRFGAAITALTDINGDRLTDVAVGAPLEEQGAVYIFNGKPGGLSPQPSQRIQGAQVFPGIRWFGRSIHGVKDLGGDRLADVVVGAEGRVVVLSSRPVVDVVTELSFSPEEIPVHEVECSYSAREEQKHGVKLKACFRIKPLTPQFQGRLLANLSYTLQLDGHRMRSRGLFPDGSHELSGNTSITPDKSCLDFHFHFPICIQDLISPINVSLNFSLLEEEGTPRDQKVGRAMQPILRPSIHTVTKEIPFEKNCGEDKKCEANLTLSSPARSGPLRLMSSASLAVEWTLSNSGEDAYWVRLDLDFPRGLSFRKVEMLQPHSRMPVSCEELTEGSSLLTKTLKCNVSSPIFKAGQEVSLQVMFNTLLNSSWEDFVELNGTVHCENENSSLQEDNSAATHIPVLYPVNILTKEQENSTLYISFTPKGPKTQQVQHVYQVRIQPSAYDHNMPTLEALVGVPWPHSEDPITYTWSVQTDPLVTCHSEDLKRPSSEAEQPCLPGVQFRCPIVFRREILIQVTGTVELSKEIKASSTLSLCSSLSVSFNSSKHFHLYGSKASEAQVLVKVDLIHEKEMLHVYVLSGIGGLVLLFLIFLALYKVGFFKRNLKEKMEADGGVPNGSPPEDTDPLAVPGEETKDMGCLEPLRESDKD
The assay is described as follows: Inhibition of LFA-1/ICAM-1 interaction in mouse CT26 cells assessed as PMA-induced adhesion to ICAM-1 expressing HSE cells at 20 ug/ 5 x 10^5 cells by fluorometric microplate reader analysis. Type of assay: cell-based. The gist of the method: (§1)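 CT26-CC or Lim51b-CC cells were stimulated with PMA and preincubated for 30 min with compound or anti-LFA-1 antibody. Adhesion to hepatic sinusoidal endothelial cells was then quantified using a previously validated in vitro bioassay. Significance was assessed by ANOVA with Bonferroni post hoc test.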

The target in assay [3] is T2, Integrin alpha-L (Mus musculus). The assay is described as follows: Inhibition of LFA-1/ICAM-1 interaction in mouse Lim51b cells assessed as PMA-induced adhesion to ICAM-1 expressing HSE cells at 20 ug/ 5 x 10^5 cells after 30 mins by fluorometric microplate reader analysis. Format: cell-based. The gist of the method:
as §1

In assay [4] the test system is CT26. The assay is described as follows: Antitumor activity against mouse CT26 cells allografted in BALB/c mouse assessed as decrease in expression level of protein Ki67 at 2.5 mg/kg, sc measured on day 15 relative to control. Format: functional. Set-up: scale not given: the % may be the effect or the level left. The settings on record: route subcutaneous. The gist of the method:
(§2)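 BALB/c mice were injected subcutaneously with 5 × 10⁵ CT26-CC cells. Compound/PAMAM G3.5 was then given as daily subcutaneous injections at 2.5 mg/kg. Primary tumors were removed on day 15 and their volume was measured. Ki67 was scored by immunohistochemistry as the percentage of positive tumor cells across 10 random fields. Significance was assessed by ANOVA with a post hoc test.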

In assay [5] the test system is CT26. The assay is described as follows: Antitumor activity against mouse CT26 cells allografted in BALB/c mouse assessed as decrease in tumor volume at 2.5 mg/kg, sc measured on day 15 relative to control. Type of assay: functional. Set-up: scale not given: the % may be the effect or the level left. The settings on record: route subcutaneous. The gist of the method: as §2

Assay [6] concerns the target T3, Integrin alpha-L (Homo sapiens) (UniProt P20701).
T3 sequence (whole entry): T1 sequence (P20701 whole entry)
The assay is described as follows: Inhibition of LFA-1/ICAM-1 interaction in human peripheral blood leukocytes assessed as reduction on PMA-induced adhesion to immobilized human recombinant ICAM-1 at 20 ug/ 5 x 10^5 cells after 30 mins by fluorescence assay. Format: cell-based. The gist of the method: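 Human peripheral blood leukocytes were stimulated with PMA and preincubated with compound. Adhesion to immobilized recombinant human ICAM-1, a commercial form containing all five extracellular domains, was then quantified. Significance was assessed by ANOVA with Bonferroni post hoc test.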

A short description of assay [7]: Binding affinity to I-domain of human integrin alphaL (amino acid residues 128 to 307) plus initial methionine K287C/K294C mutant expressed in BL21 cells by NMR spectroscopy. Format: cell-based.
The subject of assay [8] is B16. The assay is described as follows: Inhibition of VEGF production in mouse B16 M cells at 10 ug/ml preincubated for 30 mins prior to H2O2 addition measured after 2 hrs by ELISA. Format: functional, cell-based. A general note: ELISA stands for enzyme-linked immunosorbent assay.
The test system of assay [9] is B16. The assay is described as follows: Inhibition of VEGF production in mouse B16 M cells at 10 ug/ml preincubated for 30 mins prior to ICAM addition measured after 2 hrs by ELISA. Type of assay: functional, cell-based.
In assay [10] the test system is CT26. The assay is described as follows: Antimetastatic activity against mouse CT26 cells allografted in BALB/c mouse assessed as decrease in cancer cell volume in liver at 10 ug/ml preincubated for 30 mins prior to inoculation measured on day 14 relative to control. Format: functional. The gist of the method:
(§3)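 Male BALB/c mice, 6–8 weeks old and anesthetized (n = 10 per group; three independent experiments), received an intrasplenic injection of 1.5 × 10⁵ viable CT26-CC cells in 0.1 mL Hank's balanced salt solution. Mice were killed on day 14. Densitometric and stereological image analysis gave metastases per 100 mm³ liver (fifteen sections per liver) and the percentage of liver volume occupied.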

Assay [11] deals with CT26. The assay is described as follows: Antimetastatic activity against mouse CT26 cells allografted in BALB/c mouse assessed as reduction in metastasis density at 10 ug/ml preincubated for 30 mins prior to inoculation measured on day 14 relative to control. Type of assay: functional. The gist of the method:
as §3

A further assay deals with B16M. The assay is described as follows: Inhibition of VLA-4/VCAM-1 interaction in mouse B16M cells assessed as PMA-induced adhesion to immobilized VCAM-1 at 25 ug/ 5 x 10^5 cells after 30 mins by microplate reader analysis. Format: cell-based.
The next assay has as its system BL21. The assay is described as follows: Inhibition of I-domain of human integrin alphaL (amino acid residues 128 to 307) plus initial methionine K287C/K294C mutant-ICAM1 interaction expressed in BL21 cells after 4 hrs by NMR analysis.

With `CC[C@H](C)[C@H](OCc1ccccc1)[C@H]1[C@H]([N+](=O)[O-])[C@H](c2ccccc2)N[C@]1(C)C(=O)NCCCC(=O)O`, the Kd on Integrin alpha-L came out at 7.4 µM. For the same molecule, the result (in the assay listed under Homo sapiens; in assay [1]) was inactive. Also, the inhibition entry in assay [2] is “Active”.

In the case of `CC[C@H](C)[C@H](OCc1ccccc1)[C@H]1[C@H]([N+](=O)[O-])[C@H](c2ccccc2)N[C@@H]1C(=O)NCCC(=O)O`, the inhibition result in assay [3] and in [2] was “Active” each time.

Turning to `CC[C@H](C)[C@H](OCc1ccccc1)[C@H]1[C@H]([N+](=O)[O-])[C@H](c2ccccc2)N[C@@H]1C(=O)NCC(=O)O`, the inhibition entry in assay [2] was “inactive”.

Regarding `CC[C@H](C)[C@H](OCc1ccccc1F)[C@H]1[C@H]([N+](=O)[O-])[C@H](c2ccsc2)N[C@@H]1C(=O)NCCC(=O)O`, the inhibition entry in assay [2] was “inactive”.

Regarding `CC[C@H](C)[C@H](OCc1ccccc1)[C@H]1[C@H]([N+](=O)[O-])[C@H](c2ccccc2)N[C@@H]1C(=O)NCCCCC(=O)O`, in [2], the inhibition entry was “Active”.

As to `CC[C@H](C)[C@H](OCc1ccccc1)[C@H]1[C@H]([N+](=O)[O-])[C@H](c2ccccc2)N[C@]1(C)C(=O)NCCCCC(=O)O`, the inhibition entry in assay [2] was “Active”.

`CC[C@H](C)[C@H](OCc1ccccc1)[C@H]1[C@H]([N+](=O)[O-])[C@H](c2ccccc2)N(C(=O)CN)[C@]1(C)C(=O)NCCC(=O)O`: the Activity is 40% with CT26 [4] and 77% in the assay with CT26 [5]. Also, in assay [2], the inhibition result is “Active”.

As to `CC[C@H](C)C(=O)O[C@H]1C[C@@H](C)C=C2C=C[C@H](C)[C@H](CC[C@@H]3C[C@@H](O)CC(=O)O3)[C@H]21`, the outcome in [1] was inactive.

As for `CC[C@H](C)[C@H](OCc1ccccc1)[C@H]1[C@H]([N+](=O)[O-])[C@H](c2ccccc2)N[C@]1(C)C(=O)NCCCCCC(=O)O`, the inhibition entry in assay [2] is “Active”.

In the case of `CC[C@H](C)[C@H](OCc1ccccc1)[C@H]1[C@H]([N+](=O)[O-])[C@H](c2ccccc2)N[C@@H]1C(=O)NCCCC(=O)O`, in assay [2], the inhibition result is “Active”.

For the molecule `CC[C@H](C)[C@H](OCc1ccccc1)[C@H]1[C@H]([N+](=O)[O-])[C@H](c2ccccc2)N[C@@H]1C(=O)NCCCCCC(=O)O`, the Activity stood at 40% in the assay on CT26 [4] and 85% in the assay with CT26 [5]. The inhibition result in [6] and in [2] was “Active” in each case.

Consider `CC[C@H](C)[C@H](OCc1ccccc1)[C@H]1[C@H]([N+](=O)[O-])[C@H](c2ccccc2)N[C@]1(C)C(=O)NCCC(=O)O`, for which the Kd was determined as 81.1 µM in assay [7] and 10.1 µM at Integrin alpha-L. For the same molecule, the inhibition entry (in the assay on B16 [8]; with B16 [9]; in assay [6]; in assay [3]; in [2]) was “Active” in each case. The “fold change (FC)” value with CT26 [10] and in the assay on CT26 [11] was 25 throughout. The inhibition result in the assay with B16M and with BL21 was “inactive” each time.
